Assay results reported in ChEMBL document CHEMBL1155238, “Synthesis and antimycobacterial activity of N'-[(E)-(monosubstituted-benzylidene)]-2-pyrazinecarbohydrazide derivatives” (Eur J Med Chem, 2009).
Values after ≈ are worked out from the molar mass of the structure shown.

How the values were obtained:
[1] = Cytotoxicity against mouse J774 cells assessed as cell viability at 50 ug/ml after 48 hrs by MTT assay; type: cell-based; details: read-out: Activity
[2] = Cytotoxicity against mouse J774 cells assessed as cell viability at 100 ug/ml after 48 hrs by MTT assay; type: cell-based; details: read-out: Activity
How it was run: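 Uninfected J774 macrophages seeded at 2.5 × 10^6 cells/well for 24 h (5% CO2, 37 °C); non-adherent cells washed off with RPMI 1640, 10% FBS, gentamicin 25 µg/mL. Adherent cells given compound (1.0, 10.0, 100 µg/mL) in triplicate for 48 h. Medium was the live control, 3% tween 20 the dead control. MTT for 4 h, DMSO solubilization, absorbance at 540 nm, % viability.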

[3] = Cytotoxicity against mouse J774 cells assessed as cell viability at 150 ug/ml after 48 hrs by MTT assay; type: cell-based; details: read-out: Activity
[4] = Cytotoxicity against Mycobacterium bovis Bacillus Calmette-Guerin infected mouse J774 cells assessed as cell viability at 50 ug/ml after 48 hrs by MTT assay; type: cell-based; details: read-out: Activity
[5] = Cytotoxicity against Mycobacterium bovis Bacillus Calmette-Guerin infected mouse J774 cells assessed as cell viability at 100 ug/ml after 48 hrs by MTT assay; type: cell-based; details: read-out: Activity
How it was run: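 J774 macrophages seeded at 2.5 × 10^6 cells/well for 24 h (5% CO2, 37 °C); non-adherent cells washed off with RPMI 1640, 10% FBS, gentamicin 25 µg/mL. Adherent cells infected with BCG (2.5 × 10^6 UFC/well), then given compound (1.0, 10.0, 100 µg/mL) in triplicate for 48 h. Medium was the live control, 3% tween 20 the dead control. MTT for 4 h, DMSO solubilization, A540, % viability.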

[6] = Cytotoxicity against Mycobacterium bovis Bacillus Calmette-Guerin infected mouse J774 cells assessed as cell viability at 150 ug/ml after 48 hrs by MTT assay; type: cell-based; details: read-out: Activity
[7] = tested on: Mycobacterium tuberculosis; assay: Antimycobacterial activity against Mycobacterium tuberculosis H37Rv ATCC 27294 after 5 days by microplate Alamar blue assay; type: functional; details: H37Rv ATCC 27294, 120 h
How it was run: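 M. tuberculosis ATCC 27294 in Middlebrook 7H9 broth with compounds serially diluted on the plate (final 0.01–100 µg/mL). Incubated at 37 °C for five days, then a 1:1 Alamar Blue/10% tween 80 mix was added for 24 h. Blue read as no growth, pink as growth. MIC is the lowest concentration preventing the blue-to-pink change.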

Structure (SMILES) | viability at 48 h, 50 ug/ml [1] | viability at 48 h, 100 ug/ml [2] | viability at 48 h, 150 ug/ml [3] | viability at 48 h, 50 ug/ml [4] | viability at 48 h, 100 ug/ml [5] | viability at 48 h, 150 ug/ml [6] | MIC [7]
O=C(N/N=C/c1cccc([N+](=O)[O-])c1)c1cnccn1 | 100% | 85% | 76% | 92% | 92% | 72% | 100 µg/mL (≈ 369 µM)
O=C(N/N=C/c1ccccc1Br)c1cnccn1 | 98% | 100% | 91% | 73% | 64% | 52% | –
CCN(CC)c1ccc(/C=N/NC(=O)c2cnccn2)cc1 | 97% | 92% | 93% | 85% | 84% | 78% | –
O=C(N/N=C/c1ccc([N+](=O)[O-])cc1)c1cnccn1 | 50% | 44% | 44% | – | – | – | –
O=C(N/N=C/c1ccccc1O)c1cnccn1 | 1% | 0.3% | 0% | – | – | – | –
O=C(N/N=C/c1ccc(F)cc1)c1cnccn1 | 78% | 69% | 71% | – | – | – | –
CN(C)c1ccc(/C=N/NC(=O)c2cnccn2)cc1 | 93% | 87% | 89% | 80% | 73% | 71% | –
O=C(N/N=C/c1ccc(Cl)cc1)c1cnccn1 | 83% | 64% | 56% | – | – | – | –
COc1cccc(/C=N/NC(=O)c2cnccn2)c1 | 100% | 100% | 97% | 100% | 98% | 87% | > 100 µg/mL
COc1ccc(/C=N/NC(=O)c2cnccn2)cc1 | 74% | 55% | 55% | – | – | – | –
CCOc1cccc(/C=N/NC(=O)c2cnccn2)c1 | 74% | 71% | 69% | – | – | – | –
O=C(N/N=C/c1ccccc1Cl)c1cnccn1 | 70% | 66% | 69% | – | – | – | –
O=C(N/N=C/c1ccccc1F)c1cnccn1 | 100% | 100% | 81% | 100% | 80% | 88% | 100 µg/mL (≈ 409 µM)
O=C(N/N=C/c1cccc(F)c1)c1cnccn1 | 49% | 46% | 40% | – | – | – | –
O=C(N/N=C/c1ccc(O)cc1)c1cnccn1 | 100% | 81% | 80% | 100% | 72% | 91% | –
N#Cc1ccccc1/C=N/NC(=O)c1cnccn1 | 92% | 75% | 70% | 80% | 73% | 75% | –
CCOc1ccc(/C=N/NC(=O)c2cnccn2)cc1 | 100% | 98% | 100% | 90% | 85% | 88% | > 100 µg/mL
O=C(N/N=C/c1cccc(O)c1)c1cnccn1 | 100% | 100% | 88% | 73% | 64% | 57% | –
N#Cc1ccc(/C=N/NC(=O)c2cnccn2)cc1 | 100% | 100% | 100% | 100% | 98% | 100% | > 100 µg/mL
O=C(N/N=C/c1cccc(Cl)c1)c1cnccn1 | 100% | 100% | 100% | 100% | 96% | 94% | 50 µg/mL (≈ 192 µM)
N#Cc1cccc(/C=N/NC(=O)c2cnccn2)c1 | 100% | 100% | 100% | 100% | 98% | 89% | 50 µg/mL (≈ 199 µM)
O=C(N/N=C/c1cccc(Br)c1)c1cnccn1 | 100% | 100% | 93% | 87% | 96% | 56% | –
COc1ccccc1/C=N/NC(=O)c1cnccn1 | 97% | 100% | 97% | 87% | 54% | 56% | –
O=C(N/N=C/c1ccc(Br)cc1)c1cnccn1 | 100% | 100% | 94% | 52% | 56% | 54% | –
O=C(N/N=C/c1ccccc1)c1cnccn1 | 100% | 75% | 100% | 100% | 88% | 80% | > 100 µg/mL
O=C(N/N=C/c1ccccc1[N+](=O)[O-])c1cnccn1 | 90% | 59% | 46% | 100% | 94% | 88% | 50 µg/mL (≈ 184 µM)
NC(=O)c1cnccn1 [PYRAZINAMIDE] | 100% | 100% | 100% | 92% | 87% | 67% | > 100 µg/mL
